From ChEMBL document CHEMBL4251593, “Nontoxic combretafuranone analogues with high in vitro antibacterial activity” (Eur J Med Chem, 2018)
Values after ≈ are worked out from the molar mass of the structure shown. Active and inactive are the calls of the source. The calls are words filed in the database; no cut-off is given here.

Key:
[1] = system: MCF7; assay: Cytotoxicity against human MCF7 cells assessed as reduction in cell viability after 48 hrs by ATPlite-based luminescent assay; conditions: MCF7, 48 h
[2] = system: PC-3; assay: Cytotoxicity against human PC3 cells assessed as reduction in cell viability after 48 hrs by ATPlite-based luminescent assay; conditions: PC-3, 48 h
Summary of the method: (§1)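 Cells were grown […] with 10% FBS, glutamax, NEAA and pen/strep at 37 °C, 5% CO2. Media were DMEM for RPE-1, HepG2 and BJ (BJ plus 10 ng/ml bFGF), F-12K for PC3, and IMDM for K562/HL-60. Cells were seeded at 500 per well and dosed from DMSO at 12 concentrations, 40 µM to 1 nM, in triplicate. After 48 h, intracellular ATP was read by luminescence. ED50 was obtained by variable-slope nonlinear regression.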

[3] = system: Aspergillus fumigatus; assay: Antifungal activity against Aspergillus fumigatus 231 up to 1 mM after 24 to 48 hrs by microdilution assay; format: functional, organism-based
Summary of the method: (§2)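 Fungal microdilution following modified CLSI M27-A3/M38-A2, in RPMI 1640 with L-glutamine and 0.165 M MOPS at pH 7.0, with DMSO no more than 2% final. Compounds were 2-fold serially diluted from 2000 to 0.488 µmol/l. The inoculum was 5×10^3 cfu/ml. Incubation was at 35 °C, read visually at 24/48 h (T. mentagrophytes at 72/120 h). MIC was IC80 for yeasts and IC50 for filamentous fungi, determined twice in duplicate.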

[4] = system: Staphylococcus epidermidis; assay: Antibacterial activity against Staphylococcus epidermidis HK6966/08 clinical isolate after 48 hrs by microdilution assay; format: functional; conditions: HK6966/08, 48 h
[5] = system: Candida parapsilosis; assay: Antifungal activity against Candida parapsilosis ATCC 22019 up to 1 mM after 24 to 48 hrs by microdilution assay; format: functional, organism-based; summary of the method: as §2
[6] = system: K562; assay: Induction of apoptosis in human K562 cells assessed as caspase 3/7 activity after 24 hrs by caspase-glo luminescent assay; format: cell-based; conditions: K562, 24 h
Summary of the method: (§3)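 Cells were seeded at 500 per well in their growth media and exposed to 12 concentrations from 40 µM to 1 nM, delivered from DMSO, in triplicate. After 24 h, caspase-3/7 activity was read by Caspase-Glo luminescence. Data were normalized and ED50 was fitted by variable-slope nonlinear regression.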

[7] = system: Trichosporon asahii; assay: Antifungal activity against Trichosporon asahii 1188 clinical isolate up to 1 mM after 24 to 48 hrs by microdilution assay; format: functional, organism-based; summary of the method: as §2
[8] = system: Candida albicans; assay: Antifungal activity against Candida albicans ATCC 44859 up to 1 mM after 24 to 48 hrs by microdilution assay; format: functional, organism-based; summary of the method: as §2
[9] = system: Klebsiella pneumoniae; assay: Antibacterial activity against Klebsiella pneumoniae HK14368/08 clinical isolate after 48 hrs by microdilution assay; format: functional; conditions: HK14368/08, 48 h
[10] = system: TERT-RPE1; assay: Cytotoxicity against human RPE1 cells assessed as reduction in cell viability after 48 hrs by ATPlite-based luminescent assay; conditions: RPE-1, 48 h; summary of the method: as §1
[11] = system: Pseudomonas aeruginosa; assay: Antibacterial activity against Pseudomonas aeruginosa ATCC 9027 after 24 hrs by microdilution assay; format: functional; conditions: ATCC 9027, 24 h
Summary of the method: (§4)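 Broth microdilution in Mueller-Hinton medium buffered to pH 7.4 (±0.2), with DMSO as diluent at no more than 2% final. Compounds were tested as 2-fold serial dilutions from 2000 to 0.488 µmol/l. The inoculum was 0.5 McFarland (1.5×10^8 cfu/ml). Plates were held at 37 °C and read visually at 24 and 48 h. MIC was taken as 95% growth inhibition versus control, determined twice in duplicate.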

[12] = system: Klebsiella pneumoniae; assay: Antibacterial activity against Klebsiella pneumoniae HK11750/08 clinical isolate after 48 hrs by microdilution assay; format: functional; conditions: HK11750/08, 48 h
[13] = system: Candida tropicalis; assay: Antifungal activity against Candida tropicalis 156 clinical isolate up to 1 mM after 24 to 48 hrs by microdilution assay; format: functional, organism-based; summary of the method: as §2
[14] = system: K562; assay: Cytotoxicity against human K562 cells assessed as reduction in cell viability after 48 hrs by ATPlite-based luminescent assay; conditions: K562, 48 h; summary of the method: as §1
[15] = system: Staphylococcus aureus; assay: Antibacterial activity against methicillin-resistant Staphylococcus aureus HK5996/08 clinical isolate after 24 hrs by microdilution assay; format: functional; conditions: HK5996/08, 24 h
[16] = system: Candida albicans; assay: Antifungal activity against Candida albicans ATCC 90028 up to 1 mM after 24 to 48 hrs by microdilution assay; format: functional, organism-based; summary of the method: as §2
[17] = system: TERT-RPE1; assay: Induction of apoptosis in human RPE1 cells assessed as caspase 3/7 activity after 24 hrs by caspase-glo luminescent assay; format: cell-based; conditions: RPE-1, 24 h; summary of the method: as §3
[18] = system: Escherichia coli; assay: Antibacterial activity against Escherichia coli ATCC 8739 after 24 hrs by microdilution assay; format: functional; conditions: ATCC 8739, 24 h; summary of the method: as §4
[19] = system: HepG2; assay: Induction of apoptosis in human HepG2 cells assessed as caspase 3/7 activity after 24 hrs by caspase-glo luminescent assay; format: cell-based; conditions: HepG2, 24 h; summary of the method: as §3
[20] = system: Enterococcus sp.; assay: Antibacterial activity against Enterococcus sp. HK14365/08 clinical isolate after 24 hrs by microdilution assay; format: functional; conditions: HK14365/08, 24 h
[21] = system: HL-60; assay: Induction of apoptosis in human HL60 cells assessed as caspase 3/7 activity after 24 hrs by caspase-glo luminescent assay; format: cell-based; conditions: HL-60, 24 h; summary of the method: as §3
[22] = system: Staphylococcus aureus; assay: Antibacterial activity against Staphylococcus aureus ATCC 6538 after 24 hrs by microdilution assay; format: functional; conditions: ATCC 6538, 24 h
[23] = system: HepG2; assay: Cytotoxicity against human HepG2 cells assessed as reduction in cell viability after 48 hrs by ATPlite-based luminescent assay; conditions: HepG2, 48 h; summary of the method: as §1
[24] = system: Clavispora lusitaniae; assay: Antifungal activity against Candida lusitaniae 2446/I clinical isolate up to 1 mM after 24 to 48 hrs by microdilution assay; format: functional, organism-based; summary of the method: as §2
[25] = system: Trichophyton mentagrophytes; assay: Antifungal activity against Trichophyton mentagrophytes 445 up to 1 mM after 72 to 120 hrs by microdilution assay; format: functional, organism-based; summary of the method: as §2
[26] = system: Pichia kudriavzevii; assay: Antifungal activity against Candida krusei ATCC 6258 up to 1 mM after 24 to 48 hrs by microdilution assay; format: functional, organism-based; summary of the method: as §2
[27] = system: Staphylococcus epidermidis; assay: Antibacterial activity against Staphylococcus epidermidis HK6966/08 clinical isolate after 24 hrs by microdilution assay; format: functional; conditions: HK6966/08, 24 h
[28] = system: Pseudomonas aeruginosa; assay: Antibacterial activity against Pseudomonas aeruginosa ATCC 9027 after 48 hrs by microdilution assay; format: functional; conditions: ATCC 9027, 48 h; summary of the method: as §4
[29] = system: Staphylococcus aureus; assay: Antibacterial activity against methicillin-resistant Staphylococcus aureus HK5996/08 clinical isolate after 48 hrs by microdilution assay; format: functional; conditions: HK5996/08, 48 h
[30] = system: PC-3; assay: Induction of apoptosis in human PC3 cells assessed as caspase 3/7 activity after 24 hrs by caspase-glo luminescent assay; format: cell-based; conditions: PC-3, 24 h; summary of the method: as §3
[31] = system: Klebsiella pneumoniae; assay: Antibacterial activity against Klebsiella pneumoniae HK14368/08 clinical isolate after 24 hrs by microdilution assay; format: functional; conditions: HK14368/08, 24 h
[32] = system: Lichtheimia corymbifera; assay: Antifungal activity against Absidia corymbifera 272 up to 1 mM after 24 to 48 hrs by microdilution assay; format: functional, organism-based; summary of the method: as §2
[33] = system: Pichia kudriavzevii; assay: Antifungal activity against Candida krusei E28 clinical isolate up to 1 mM after 24 to 48 hrs by microdilution assay; format: functional, organism-based; summary of the method: as §2
[34] = system: Enterococcus sp.; assay: Antibacterial activity against Enterococcus sp. HK14365/08 clinical isolate after 48 hrs by microdilution assay; format: functional; conditions: HK14365/08, 48 h
[35] = system: Klebsiella pneumoniae; assay: Antibacterial activity against Klebsiella pneumoniae HK11750/08 clinical isolate after 24 hrs by microdilution assay; format: functional; conditions: HK11750/08, 24 h
[36] = system: Escherichia coli; assay: Antibacterial activity against Escherichia coli ATCC 8739 after 48 hrs by microdilution assay; format: functional; conditions: ATCC 8739, 48 h; summary of the method: as §4
[37] = system: HL-60; assay: Cytotoxicity against human HL60 cells assessed as reduction in cell viability after 48 hrs by ATPlite-based luminescent assay; conditions: HL-60, 48 h; summary of the method: as §1
[38] = system: Nakaseomyces glabratus; assay: Antifungal activity against Candida glabrata 20/I clinical isolate up to 1 mM after 24 to 48 hrs by microdilution assay; format: functional, organism-based; summary of the method: as §2
[39] = system: BJ; assay: Cytotoxicity against human BJ cells assessed as reduction in cell viability after 48 hrs by ATPlite-based luminescent assay; summary of the method: as §1
[40] = system: Staphylococcus aureus; assay: Antibacterial activity against Staphylococcus aureus ATCC 6538 after 48 hrs by microdilution assay; format: functional; conditions: ATCC 6538, 48 h

Compound | IC50 [1] | IC50 [2] | Activity [3] | MIC95 [4] | Activity [5] | IC50 [6] | Activity [7] | Activity [8] | MIC95 [9] | IC50 [10] | MIC95 [11] | MIC95 [12] | Activity [13] | IC50 [14] | MIC95 [15] | Activity [16] | IC50 [17] | MIC95 [18] | IC50 [19] | MIC95 [20] | further results
O=C1OC(CO)(CO)C(c2ccc(Br)cc2)=C1c1cccc(Cl)c1Cl | > 40 µM | > 40 µM | inactive | 250 µM (≈ 111 µg/mL) | inactive | > 40 µM | inactive | inactive | > 500 µM | > 40 µM | > 500 µM | > 500 µM | inactive | > 40 µM | > 500 µM | inactive | > 40 µM | > 500 µM | > 40 µM | > 500 µM | IC50 [21]: > 40 µM; MIC95 [22]: 15.6 µM (≈ 6.94 µg/mL); IC50 [23]: > 40 µM; Activity [24]: inactive; Activity [25]: inactive; Activity [26]: inactive; MIC95 [27]: 62.5 µM (≈ 27.8 µg/mL); MIC95 [28]: > 500 µM; MIC95 [29]: > 500 µM; IC50 [30]: > 40 µM; MIC95 [31]: > 500 µM; Activity [32]: inactive; Activity [33]: inactive; MIC95 [34]: > 500 µM; MIC95 [35]: > 500 µM; MIC95 [36]: > 500 µM; IC50 [37]: > 40 µM; Activity [38]: inactive; IC50 [39]: > 40 µM; MIC95 [40]: 31.2 µM (≈ 13.9 µg/mL)
Cc1ccc(C2=C(c3ccc(Br)cc3)C(=O)OC2(CO)CO)cc1 | > 40 µM | > 40 µM | inactive | 500 µM (≈ 195 µg/mL) | inactive | > 40 µM | inactive | inactive | > 500 µM | > 40 µM | > 500 µM | > 500 µM | inactive | > 40 µM | 250 µM (≈ 97.3 µg/mL) | inactive | > 40 µM | > 500 µM | > 40 µM | 500 µM (≈ 195 µg/mL) | IC50 [21]: > 40 µM; MIC95 [22]: 0.98 µM (≈ 0.381 µg/mL); IC50 [23]: > 40 µM; Activity [24]: inactive; Activity [25]: inactive; Activity [26]: inactive; MIC95 [27]: 62.5 µM (≈ 24.3 µg/mL); MIC95 [28]: > 500 µM; MIC95 [29]: 500 µM (≈ 195 µg/mL); IC50 [30]: > 40 µM; MIC95 [31]: > 500 µM; Activity [32]: inactive; Activity [33]: inactive; MIC95 [34]: > 500 µM; MIC95 [35]: > 500 µM; MIC95 [36]: > 500 µM; IC50 [37]: > 40 µM; Activity [38]: inactive; IC50 [39]: > 40 µM; MIC95 [40]: 3.9 µM (≈ 1.52 µg/mL)
